The record followed here is PubChem BioAssay AID504338 (NMMLSC, 2011).

A short description of this assay: yeast TOR reporter LAP4-GFP retest – cell-based, third cherry pick, flow cytometry, confirmation (AID 504338).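 Note: ratio to plate DMSO wells so 100% equals DMSO level rather than 0%.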 Conditions: S. cerevisiae LAP4-GFP strain, 3 h, at 10 µM, hits give high values. The method, boiled down: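 Assay system – yeast LAP4-GFP strain · Buffer or medium – synthetic complete medium · Times – compound exposure for 3 h at 30 °C · Technique – flow cytometric GFP fluorescence · Evaluation – median GFP fluorescence as percent of plate DMSO-well average · Benchmarks – rapamycin 400 ng/mL as positive control, DMSO wells as reference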

“And” between values parts separate entries of the source, which are not always exact repeats. Identical values can stand only once. Values without a mark were called inactive. The source made the active and inactive calls.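 Rule for the calls: active = GFP response vs DMSO above 150% with enough events counted; inconclusive = fewer than 70 events counted for a yeast strain; inactive = the rest.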

Take `COc1ccc(-c2cc(C(F)(F)F)nc(S(C)(=O)=O)n2)cc1OC`: the GFP response vs DMSO is 107% and 110%. To `CNc1cccc2c1C(=O)c1ccccc1C2=O` belongs 107%; to `Oc1c(Br)cc(Br)c2cccnc12`, 257% (active); to `Cc1ccc2c(Cl)cc(Cl)c(O)c2n1`, 193% (active). Consider `Cc1ccc(C(=O)/C=C/Nc2cccc(O)c2)cc1`, for which the GFP response vs DMSO was 117%. Turning to `COc1ccccc1-c1cc(C(F)(F)F)nc(S(C)(=O)=O)n1`, the GFP response vs DMSO was 128%. In the case of `Cn1c(NCCCO)nc2c(c1=O)C1(CCCCC1)Cc1ccccc1-2`, the GFP response vs DMSO was 104%. Take `CN(C)CCCNc1cc(O)c2ncccc2c1`: the GFP response vs DMSO was 110%.

For the molecule `Cc1ccc(NN2C(=O)C=C(c3ccccc3)C2=O)cc1`, the GFP response vs DMSO was 138%. As to `Cn1cccc1C(=O)Nc1nc(-c2ccccn2)cs1`, the GFP response vs DMSO was 114%. To `O=C(Nc1ccccc1Cl)ON=C1c2ccccc2-c2ccccc21` belongs 108%; to `Nn1cnc2c(c1=O)C1(CCCCC1)Cc1ccccc1-2`, 97.2%.

Take `COc1cccc2c(Cl)c(CCCl)c(C)nc12`: the GFP response vs DMSO is 104%.

As to `CN1CCN(C(=O)c2cc(COc3ccc(F)cc3Cl)on2)CC1c1ccccc1` (centres undefined), the GFP response vs DMSO was 103%. In the case of `C=CCNc1ncnc2ccc(Br)cc12`, the GFP response vs DMSO is 106%. Regarding `COc1ccc(NC(=O)O/N=C2/CCCc3ccc(OC)cc32)cc1`, the GFP response vs DMSO was 107%. `Cc1cccc(Nc2cc(=O)[nH]c(=O)[nH]2)c1C`: the GFP response vs DMSO is 101%.

`O=C(N/N=C/c1ccccc1)c1cccc2ccccc12`: the GFP response vs DMSO was 103%. Regarding `COc1cccc2c(=O)c(C(=O)O)c[nH]c12`, the GFP response vs DMSO was 110%. On to `COc1ccc(OC)c(Nc2nc(NCCC(C)C)nc(N)c2[N+](=O)[O-])c1`, for which the GFP response vs DMSO is 103%.

For the molecule `O=C(Nc1nc(-c2ccccn2)cs1)c1ccccc1-n1cnnn1`, the GFP response vs DMSO was 94.4%.

In the case of `Cc1ccc(-c2cc(C(F)F)nc(S(C)(=O)=O)n2)cc1`, the GFP response vs DMSO was 114%. To `Nc1[nH]c(=O)nc(Nc2ccccc2)c1N=O` belongs 104%; to `FC(F)Oc1cccc2cccnc12`, 101%; to `O=C(Nc1ccccc1)O/N=C1\CCCCC1c1ccc([N+](=O)[O-])cc1[N+](=O)[O-]` (centres undefined), 106%. On to `COc1ccc(OC)c2c(=O)cc(C(=O)O)[nH]c12`, for which the GFP response vs DMSO is 104%. On to `CC(=O)Nn1cnc2c(c1=O)C1(CCCC1)Cc1ccccc1-2`, for which the GFP response vs DMSO was 103%.

For `Nc1ncnc(Nc2cc(Cl)cc(Cl)c2)c1[N+](=O)[O-]`, the GFP response vs DMSO was 101%. As for `COc1ccccc1OCc1cc(C(=O)N2CCN(C)C(c3ccccc3)C2)no1` (centres undefined), the GFP response vs DMSO is 106%. Regarding `CCC(C)Nc1nc(N)c([N+](=O)[O-])c(Nc2ccccc2OC)n1` (centres undefined), the GFP response vs DMSO is 97.2%. In the case of `COC1=C/C(=C/c2c(N)n3cc(C)sc3nc2=O)C=CC1=O`, the GFP response vs DMSO is 110%. Consider `CC(=O)Nc1ccc(-c2nc3ccccc3o2)cc1`, for which the GFP response vs DMSO is 108%. With `Cc1ccc(NC(=O)O/N=C2\CCCCC2c2ccc([N+](=O)[O-])cc2[N+](=O)[O-])cc1` (centres undefined), the GFP response vs DMSO is 103%. As to `COc1ccccc1Nc1nc(NCCC(C)C)nc(N)c1[N+](=O)[O-]`, the GFP response vs DMSO is 100%.

For `CC(=O)NC(C)c1cc(Cl)c2cccnc2c1O` (centres undefined), the GFP response vs DMSO was 101%. Consider `Oc1ccc(Cl)c2cccnc12`, for which the GFP response vs DMSO is 110%. For the molecule `COc1ccc(N/C(C)=C/C(=O)c2ccccc2)cc1`, the GFP response vs DMSO is 104%. In the case of `O=C(Nc1cccc(Cl)c1)ON=C1c2ccccc2-c2ccccc21`, the GFP response vs DMSO was 107%.

As for `COc1ccccc1-c1cc(C(F)(F)F)nc(S(=O)(=O)CCCC(=O)NC(C)C)n1`, the GFP response vs DMSO is 101% and 104%.
